ADAM10 inh: inhibits human ADAM10; recombinant ADAM10, EDANS/DABCYL FRET peptide cleavage, 3 h; inhibition, % at 7 µM; 370,000 tested, 0.62% active;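 active = inhibition above a per-campaign cutoff equal to the mean of compounds falling between control-based bounds plus 3 SD, cut at about 20% in these data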;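 also: 0% = DMSO wells while the 100% control is not disclosed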
DDE Tn6 FP inh: disrupts Tn6 cyclic peptide binding to fibrin D-Dimer-E complex; P02675; Fibrin DD(E) TRITC-Tn6 fluorescence polarization displacement; inhibition, % at 8.3 µM; 370,000 tested, 0.21% active; AID 720509;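 active = inhibition above a per-campaign cutoff: mean of compounds within control limits plus 3 SD, cut at about 15% in these data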;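 also: 0% = median of all compound wells on the plate and 100% = blocking peptide control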
ADAM17 inh: inhibitors of human ADAM17; recombinant ADAM17, EDANS/DABCYL FRET peptide cleavage; AID 720648; inhibition, % at 6.95 µM; 370,000 tested, 0.83% active;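 active = inhibition above the mean of compounds lying between control limits plus 3 SD, set per campaign, cut at about 8.5% in these data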;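 also: 0% = DMSO-only wells as the low control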
PLC-beta3 inh: PLC-beta3 (human) inhibition, primary screen | Q01970 | Purified PLC-beta3, fluorogenic substrate, fluorescence | inhibition, % at 12.2 µM | 370,000 tested, 0.18% active | AID 720704;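 also: 0% = median of compound wells on plate and 100% = full blocker control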
DDE Tn7 FP inh: DD(E)-Tn7 binding inhibition, primary FP screen; P02675; FP displacement of FITC-Tn7 peptide from fibrin DD(E); 0% = median of compound wells per plate; inhibition, % at 8.3 µM; 370,000 tested, 0.13% active; AID 720508;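 active = inhibition above the mean of compounds falling within the control limits plus 3 SD of them, cut at about 14% in these data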;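 also: 0% = plate median of compound wells and 100% = 10 µM Aha-Tn7 peptide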
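Assay system: human fibrin DD(E). Input: DD(E) 2 µM final. Medium: Tris buffer with calcium and detergent, pH 7.8. Compound dosing: single point at 8.3 µM. Timing: 10 min plus 3 h, room temperature. Technique: fluorescence polarization of the labelled Tn7 tracer. Read-out: percent inhibition. Replicates: singlicate testing.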
PLC-gamma1 inh: blocks human PLC-gamma1 enzyme activity. purified PLC-gamma1, fluorogenic substrate, fluorescence. 370,000 tested, 0.84% active. inhibition, % at 12.2 µM. AID 720700; in the data active = inhibition above about 9.5%
PLCg1 ctr: inhibits human PLC-gamma1 in PLC-beta3 counter-screen; shares compounds with PLC-gamma1 inh; purified PLC-gamma1, fluorogenic substrate, fluorescence; inhibition, % at 12.3 µM; 3,300 tested, 3.1% active; in the data active = inhibition above about 9.5%
PLCb3 confirm: human PLC-beta3 inhibition, confirmation. shares compounds with PLC-gamma1 inh. AID 743261. 3,300 tested, 1% active. purified PLC-beta3, fluorogenic substrate fluorescence. inhibition, % at 12.3 µM
Starred values were filed as active, the others as inactive; x = no result shown. Most compounds without a hit are left out; they make up all but 2.3% or so of the library. Rule as the data show it, unless noted: active = inhibition above about 11%; inactive = the rest.

SMILES	ADAM10 inh	DDE Tn6 FP inh	ADAM17 inh	PLC-beta3 inh	DDE Tn7 FP inh	PLC-gamma1 inh	PLCg1 ctr	PLCb3 confirm
Nc1ccc(-c2cc(N)n(-c3ccccc3)n2)cc1	4	-4	1	-44	-1	-35	x	x
COc1ccc(S[C@]2(C(=O)N3CCOCC3)CC(=O)N(c3ccc(OC)cc3)[C@@H]2c2ccc(OC)cc2)cc1	8	0	8	2	1	9.7*	-5	0
Cc1ccc(S(=O)(=O)Nc2ccc3c(c2)CCC3)cc1	5	-1	3	-2	5	-1	x	x
CC1CCN(c2nc3c(c(=O)n(C)c(=O)n3C)n2Cc2ccccc2)CC1	13	-6	2	4	-1	3	x	x
O=C(c1ccc([N+](=O)[O-])cc1)N1CCOC12CCN(c1ncc(C(F)(F)F)cc1Cl)CC2	9	1	6	9	-2	11*	3	1
CCOc1ccccc1OCCCC(=O)Nc1nc2ccccc2[nH]1	11	0	-2	13*	6	5	-6	-4
COc1ccc(-c2nc3ccccn3c2C=O)cc1	-12	11	-7	-4	-6	-3	x	x
O=C(Nc1nc(COc2ccccc2)cs1)C12CC3CC(CC(C3)C1)C2	11	-12	4	11*	3	9	8	9
C[C@H](CO)N1C[C@H](C)[C@@H](CN(C)S(=O)(=O)c2ccc3c(c2)OCCCO3)OCc2cn(nn2)CCCC1=O	14	1	2	4	1	9.5*	-3	-2
O=[N+]([O-])c1ccc(NCCCN2CCC(C(O)(c3ccccc3)c3ccccc3)CC2)cc1	12	-1	7	10	-6	13*	9	7
Cc1ccc(-c2cc(-c3nnc(SCC(=O)Nc4cccc5ccccc45)n3N)[nH]n2)cc1	-2	-8	1	-5	-1	1	x	x
CCOC(=O)C1=C(C)N(CCCC(=O)O)C(=O)NC1c1ccccc1OS(=O)(=O)c1ccc([N+](=O)[O-])cc1 (centres undefined)	14	0	4	8	-4	12*	7	0
Nc1[nH]c2ccccc2c1C(=O)NC1CC1	-11	6	-5	-6	-4	-9	x	x

Compound activity: PubChem BioAssay, The Scripps Research Institute Molecular Screening Center
